Experimental data from different studies.
Target: Cyclin-dependent kinase 2 (CDK2, Homo sapiens, UniProt P24941)
Method: competition with immobilised ligand

| Compound | test | conditions | remaining binding |
| --- | --- | --- | --- |
| COc1cnc(Nc2cccc(S(N)(=O)=O)c2)nc1N1CCN(c2ccccc2)C(=O)C1 | binding | 1 µM | 97% |
| CN(CCCC(F)(F)F)c1nccc(-c2cnn3ncccc23)n1 | binding | 1 µM | 100% |
| FC(F)(F)Oc1cccc(-c2cnc3ccc(-c4ccncc4)nn23)c1 | cell-free assay | 5 µM | 81% |
| O=C(O)c1cc(-c2ccc(C3CCNCC3)cc2)c2ccc(-c3ccc(C(F)(F)F)cc3)cc2c1 | cell-free assay | 1 µM | 100% |
| C[C@@H]1CN(c2ccc3ncc(-c4ccc5[nH]nc(C6CC6)c5c4)n3n2)C[C@H](C)O1 | binding | 50 nM | 100% |
| O=C(NCCCN1CCOCC1)c1ccc(Nc2ncc(Cl)c(-c3ccc(Cl)s3)n2)cc1 | binding | 1 µM | 62% |
| CNC(=O)[C@@H]1CC[C@@H](n2c(-c3ccc4cnccc4c3)nc3ccc(C(=O)NCc4cccc(C(N)=O)c4)cc32)C1 | binding | 1 µM | 100% |
| Nc1cnc(N2CCc3cc(S(=O)(=O)Nc4c(F)cc(Cl)cc4F)cc(N4CCCC4=O)c32)nc1 | cell-free assay | 1 µM | 100% |
| F[C@@H]1CCN(c2nccc(-c3cnn4ncccc34)n2)C1 | binding | 1 µM | 100% |
| O=C(c1ccc(Nc2nccc(-c3cc4ccccc4s3)n2)cc1)N1CCC(N2CCCC2)CC1 | binding | 1 µM | 84% |
| O=S(=O)(NC1CCC(c2cc(F)ccc2F)(S(=O)(=O)c2ccc(Cl)cc2)CC1)C(F)(F)F (stereo not shown) | cell-free assay | 1 µM | 100% |
| N#Cc1ccccc1CSc1nnc2c(n1)[nH]c1ccccc12 | binding | 10 µM | 82% |
| CO[C@H]1CC[C@H](CNc2ccc(S(=O)(=O)NC(=O)c3ccc(N4CCN(CC5=C(c6ccc(Cl)cc6)CC(C)(C)CC5)CC4)cc3Oc3cnc4[nH]ccc4c3)cc2[N+](=O)[O-])CC1 | cell-free assay | 1 µM | 100% |
| O=C(c1ccc(Nc2ncc(Cl)c(-c3cc4ccccc4s3)n2)cc1)N1CCC(N2CCCC2)CC1 | binding | 1 µM | 12% |
| COc1ccc2c(c1)O[C@H](c1ccc(OC)c(OC)c1)C[C@@H]2NC(=O)C1(c2ccc3c(c2)OC(F)(F)O3)CC1 | cell-free assay | 1 µM | 100% |
| O=C(Nc1c[nH]nc1C(=O)NC1CCNCC1)c1cc(F)cc(F)c1 | binding | 1 µM | 98% |
